Source: ChEMBL document CHEMBL1156788, “A 1,8-naphthyridone derivative targets the HIV-1 Tat-mediated transcription and potently inhibits the HIV-1 replication” (J Med Chem, 2010)
In brackets after ≈: the same amount, converted by molar mass. Activity calls are given as the source filed them.

What was measured:
[1] = system: Human immunodeficiency virus 2; test: Antiviral activity against HIV2 ROD in human MT4 cells assessed as protection against virus-induced cytopathogenicity by MTT assay; format: functional, organism-based; conditions: Human immunodeficiency virus 2, ISOLATE ROD
How it was run: (§1)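 MT-4 cells at 6 × 10^5 cells/mL, mock- or virus-infected with HIV-1 IIIB or HIV-2 ROD at 100-300 CCID50, with serial 5-fold compound dilutions in triplicate. After 5 days, viability read by MTT at 540 and 690 nm, using the median OD of three wells. EC50 = 50% protection from viral cytopathic effect; CC50 = 50% reduction of OD540 in mock-infected cells. SI = CC50/EC50; mean ± SD of ≥2 experiments.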

[2] = Selectivity index, ratio of CC50 for human MT4 cells to EC50 for HIV2 ROD; format: toxicity, cell-based; conditions: read-out: Ratio CC50/EC50; how it was run: as §1
[3] = Selectivity index, ratio of CC50 for human MT4 cells to EC50 for HIV1 3B; format: toxicity, cell-based; conditions: read-out: Ratio CC50/EC50; how it was run: as §1
[4] = system: Human immunodeficiency virus 1; test: Antiviral activity against HIV1 3B in human MT4 cells assessed as protection against virus-induced cytopathogenicity by MTT assay; format: functional, organism-based; conditions: Human immunodeficiency virus 1, 3B; how it was run: as §1
[5] = Cytotoxicity against human MT4 cells by MTT assay; format: cell-based; how it was run: as §1
[6] = system: Human immunodeficiency virus 1; test: Antiviral activity against HIV1 3B in human MT4 cells assessed as inhibition of p24 protein production measured delay in infection up to 18 hrs by time-of addition experiment; format: functional, organism-based; conditions: in the assay text read “up to 10 hrs” for “up to 18 hrs”
How it was run: (§2)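 Time-of-addition assay. MT-4 cells infected with HIV-1 IIIB at moi 0.5 to synchronize replication. Compounds added at various times from 0 to 25 h post-infection; p24 antigen in supernatant measured by ELISA at 31 h p.i. Reference drugs AZT and ritonavir were given at 100× their MT-4/MTT IC50.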

[7] = system: Human immunodeficiency virus 1; test: Antiviral activity against HIV1 in human OM10.1 cells assessed as inhibition of PMA-stimulated viral expression measured by p24 production; format: functional, organism-based
How it was run: (§3)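 Latently infected OM-10.1 and U1 cells at 5 × 10^5 cells/mL preincubated 2 h with or without compound, then stimulated with TNF-α 1 ng/mL or PMA 0.02 μM. After 2 days at 37 °C, p24 in supernatant measured by ELISA; viability assessed in parallel by MTT. EC50 = 50% reduction of p24; mean ± SD of ≥3 experiments.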

[8] = Selectivity index, ratio of CC50 for human MT4 cells to EC50 for HIV1 3B mutant after 60 passage resistance selection by MTT assay; format: toxicity, cell-based; conditions: read-out: Ratio CC50/EC50
[9] = Cytotoxicity against human PBMC by MTT assay; format: cell-based; conditions: in the assay text read “trypan blue exclusion method” for “MTT assay”
How it was run: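 Cytotoxicity in PHA-stimulated PBMCs read by trypan blue exclusion; CC50 = concentration reducing viability of mock-infected cells by 50%. Mean ± SD of at least two experiments.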

[10] = system: Human immunodeficiency virus 1; test: Antiviral activity against HIV1 3B in human […] cells assessed as inhibition of p24 production; format: functional, organism-based; conditions: Human immunodeficiency virus 1, 3B
How it was run: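 Chronically infected HuT-78 cells washed with PBS and pelleted three times, then 200000 cells per 1 mL seeded with test compound at set concentrations. Grown 44 h; supernatant p24 measured by ELISA. EC50 = 50% reduction of p24 production; mean ± SD of at least three separate experiments. Nevirapine and ritonavir included as controls.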

[11] = Cytotoxicity against human HuT78 by MTT assay; format: cell-based; conditions: HuT78 cells
How it was run: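 Chronically infected HuT-78 cells; CC50 defined as the concentration reducing cell viability by 50%, measured by the MTT method. Mean ± SD of at least three separate experiments.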

[12] = Cytotoxicity against human Jurkat cells by MTT assay; format: cell-based
[13] = Selectivity index, ratio of CC50 for TNF-alpha-stimulated human OM10.1 cells to EC50 for HIV1; format: toxicity; conditions: read-out: Ratio CC50/EC50
How it was run: (§4)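 OM-10.1 or U1 cells at 5 × 10⁵ cells/mL were preincubated with compound for 2 h, then stimulated with TNF-α 1 ng/mL or PMA 0.02 μM. After 2 days at 37 °C, supernatant p24 was measured by ELISA for EC50, and parallel cultures were read by MTT for CC50. SI = CC50/EC50. Mean ± SD of at least three experiments.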

[14] = Selectivity index, ratio of CC50 for human PBMC to EC50 for HIV1
How it was run: (§5)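 PBMCs from healthy donors isolated by density centrifugation and stimulated 3 days with PHA. Blasts washed, plated at 2 × 10^5 per well with serial compound dilutions and infected with HIV at 1000 CCID50/mL. Medium and compound refreshed at day 4; p24 in supernatant measured by ELISA at day 7. EC50 = 50% inhibition of p24; SI = CC50/EC50.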

[15] = Cytotoxicity against PMA-stimulated human OM10.1 cells by MTT assay; format: cell-based; how it was run: as §3
[16] = system: Human immunodeficiency virus 1; test: Antiviral activity against HIV1 3B mutant in human MT4 cells assessed as protection against virus-induced cytopathogenicity after 60 passage resistance selection by MTT assay; format: functional, organism-based; conditions: Human immunodeficiency virus 1, 3B
How it was run: (§6)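 Virus added at 100-300 CCID50 to MT-4 cells (6 × 10⁵ cells/mL) together with serial 5-fold compound dilutions, triplicate wells. Viability read by MTT after 5 days at 540 and 690 nm, using the median OD of three wells. EC50 is the concentration giving 50% protection from virus-induced cytopathic effect. Mean ± SD of at least two experiments.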

[17] = Cytotoxicity against PMA-stimulated human U1 cells by MTT assay; format: cell-based; how it was run: as §3
[18] = system: Human immunodeficiency virus 1; test: Antiviral activity against HIV1 3B in human MT4 cells assessed as inhibition of p24 protein production measured delay in infection up to 5 hrs by time-of addition experiment; format: functional, organism-based; conditions: in the assay text read “up to 10 hrs” for “up to 5 hrs”; how it was run: as §2
[19] = system: Human immunodeficiency virus 1; test: Antiviral activity against HIV1 in human U1 cells assessed as inhibition of TNF-alpha-stimulated viral expression measured by p24 production; format: functional, organism-based; conditions: Human immunodeficiency virus 1, U1; how it was run: as §3
[20] = system: Human immunodeficiency virus 1; test: Antiviral activity against HIV1 in human PBMC assessed as inhibition of p24 protein production by MTT assay; format: functional, organism-based; conditions: in the assay text read “by ELISA” for “by MTT assay”; how it was run: as §5
[21] = Selectivity index, ratio of CC50 for human Jurkat cells to EC50 for HIV1; format: toxicity, cell-based; conditions: read-out: Ratio CC50/EC50
[22] = Cytotoxicity against TNF-alpha-stimulated human OM10.1 cells by MTT assay; format: cell-based; how it was run: as §3
[23] = Selectivity index, ratio of CC50 for human MT4 cells to EC50 for HIV1 3B mutant; format: toxicity, cell-based; conditions: read-out: Ratio CC50/EC50
How it was run: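 SI = CC50 in mock-infected MT-4 cells (MTT, 5 days) divided by EC50 against the selected mutant in the MT-4 MTT cytopathicity assay.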

[24] = system: Human immunodeficiency virus 1; test: Antiviral activity against HIV1 in human U1 cells assessed as inhibition of PMA-stimulated viral expression measured by p24 production; format: functional, organism-based; conditions: Human immunodeficiency virus 1, U1; how it was run: as §3
[25] = system: Human immunodeficiency virus 1; test: Antiviral activity against HIV1 in human OM10.1 cells assessed as inhibition of TNF-alpha-stimulated viral expression measured by p24 production; format: functional, organism-based; how it was run: as §3
[26] = system: Human immunodeficiency virus 1; test: Antiviral activity against HIV1 3B in human MT4 cells assessed as inhibition of p24 protein production measured delay in infection up to 10 hrs by time-of addition experiment; format: functional, organism-based; how it was run: as §2
[27] = Selectivity index, ratio of CC50 for TNF-alpha-stimulated human U1 cells to EC50 for HIV1; format: toxicity, cell-based; conditions: read-out: Ratio CC50/EC50; how it was run: as §4
C8166T = test: Antiviral activity against integrase deficient Simian virus 40/HIV-1 chimera (n/N.Tag.oriT) virus in human C8166T cells assessed as inhibition of viral replication; format: functional, cell-based
How it was run: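 C8166 T-cells were infected with HIV-1 NL4.3 or N/N.Tag.oriT and exposed to a range of compound concentrations. p24 in the supernatant was measured relative to untreated controls (100%). Toxicity was read in parallel by MTT.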

[28] = Cytotoxicity against TNF-alpha-stimulated human U1 cells by MTT assay; format: cell-based; how it was run: as §3
[29] = system: Human immunodeficiency virus 1; test: Antiviral activity against HIV1 in human HeLa cells assessed as inhibition of Tat-mediated transcription after 24 hrs by LTR-driven luciferase reporter assay; format: functional, organism-based
How it was run: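 HeLa clone carrying an HIV-1 LTR-luciferase reporter, activated with subsaturating Tat or left without Tat for basal promoter activity. Cells incubated with increasing compound concentrations; luciferase measured in cell lysates 24 h after treatment. Controls were DMSO vehicle, untreated cells and flavopiridol at 10 μM.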

[30] = system: Human immunodeficiency virus 1; test: Antiviral activity against HIV1 3B mutant in human MT4 cells assessed as protection against virus-induced cytopathogenicity by MTT assay; format: functional, organism-based; conditions: Human immunodeficiency virus 1, 3B; how it was run: as §6
[31] = Selectivity index, ratio of CC50 for PMA-stimulated human U1 cells to EC50 for HIV1; format: toxicity, cell-based; conditions: read-out: Ratio CC50/EC50; how it was run: as §4
[32] = Selectivity index, ratio of CC50 for PMA-stimulated human OM10.1 cells to EC50 for HIV1; format: toxicity; conditions: read-out: Ratio CC50/EC50; how it was run: as §4
[33] = system: Human immunodeficiency virus 1; test: Antiviral activity against HIV1 in human Jurkat cells assessed as inhibition of GFP expression by flow cytometry; conditions: Human immunodeficiency virus 1, Jurkat

Cn1cc(C(=O)O)c(=O)c2ccc(N3CCN(c4nccs4)CC3)nc21
EC50 [1]: 0.922 mg/L (≈ 2.48 µM)
selectivity ratio [2]: > 136
selectivity ratio [3]: > 40
EC50 [4]: 3.15 mg/L (≈ 8.48 µM)
CC50 [5]: > 125 mg/L

Cn1cc(C(=O)O)c(=O)c2ccc(N3CCN(c4ccccn4)CC3)nc21
EC50 [1]: 0.55 mg/L (≈ 1.51 µM)
selectivity ratio [2]: 18
selectivity ratio [3]: 16
EC50 [4]: 0.62 mg/L (≈ 1.7 µM)
CC50 [5]: 9.93 mg/L (≈ 27.2 µM)

Cn1cc(C(=O)O)c(=O)c2ccc(N3CCN(c4cccc(C(F)(F)F)c4)CC3)nc21
EC50 [1]: > 0.41 mg/L
selectivity ratio [2]: < 1
selectivity ratio [3]: < 1
EC50 [4]: > 0.41 mg/L
CC50 [5]: 0.41 mg/L (≈ 0.948 µM)

Cn1cc(C(=O)O)c(=O)c2ccc(N3CCN(c4nc5ccccc5s4)CC3)nc21
EC50 [1]: 0.02 mg/L (≈ 0.0475 µM)
Activity [6]: Active
EC50 [7]: 0.004 mg/L (≈ 0.00949 µM)
selectivity ratio [8]: 1420
CC50 [9]: 10.3 mg/L (≈ 24.5 µM)
EC50 [10]: 0.032 mg/L (≈ 0.0759 µM)
CC50 [11]: > 10 mg/L
CC50 [12]: 15.1 mg/L (≈ 35.9 µM)
selectivity ratio [13]: 422
Ratio CC50/EC50 [14]: 17
CC50 [15]: 0.75 mg/L (≈ 1.78 µM)
EC50 [16]: 0.017 mg/L (≈ 0.0403 µM)
CC50 [17]: 2.67 mg/L (≈ 6.33 µM)
selectivity ratio [2]: 522
Activity [18]: Active
EC50 [19]: 0.003 mg/L (≈ 0.00712 µM)
selectivity ratio [3]: 457
EC50 [20]: 0.6 mg/L (≈ 1.42 µM)
selectivity ratio [21]: 44
EC50 [4]: 0.03 mg/L (≈ 0.0712 µM)
CC50 [22]: 1.27 mg/L (≈ 3.01 µM)
selectivity ratio [23]: 1280
EC50 [24]: 0.002 mg/L (≈ 0.00475 µM)
EC50 [25]: 0.003 mg/L (≈ 0.00712 µM)
Activity [26]: Active
selectivity ratio [27]: 330
Activity (C8166T): Active
CC50 [28]: 0.99 mg/L (≈ 2.35 µM)
Activity [29]: Dose-dependent effect
EC50 [30]: 0.019 mg/L (≈ 0.0451 µM)
selectivity ratio [31]: 1330
selectivity ratio [32]: 189
CC50 [5]: 12.1 mg/L (≈ 28.6 µM)
EC50 [33]: 0.34 mg/L (≈ 0.807 µM)
